Read-outs that look alike come from different tables or passages of the source. Each block holds one compound with its values, some of them ahead of it.
Tests used:
[1] = type: in vivo, cynomolgus monkeys; settings: for time of maximal plasma level: after S230 30 mg/kg oral gavage
Method in brief: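 Three monkeys were gavaged with 30 mg/kg (4.4 mL/kg) of an ethanol stock diluted into 10 volumes of 20 mM NaHCO3. Heparinized blood was taken predose and at 1–24 h, and plasma was stored at −80 °C. Plasma was treated with MeOH and an indole internal standard, then C18 solid-phase extracted. Quantitation used RP-HPLC-UV (60–80% MeOH, 0.02% HOAc) by peak-area ratio to the internal standard, with identities confirmed by LC-MS/MS.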

OXE receptor [2] = biological target: T1, OXE receptor (Homo sapiens, UniProt Q8TDS5); settings: S230 vs R230; cited from earlier work
OXE receptor [3] = biological target: T1, OXE receptor; assay: Inhibition of 5-oxo-ETE-induced calcium mobilization in human neutrophils; type: cell-based
Method in brief: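 Neutrophils isolated by dextran sedimentation and Ficoll-Paque centrifugation, loaded with indo-1 AM and held in a cuvette at 37 °C. Once baseline fluorescence was stable, the test compound was added, then 10 nM 5-oxo-ETE 2 min later, then digitonin (0.1% final) 1 min after that. Calcium response was read by spectrofluorometry.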

[4] = Incubation with plasma or intact leukocytes; type: in vitro ADME
[5] = oral racemic 230; cited from earlier work
OXE receptor [6] = settings: feline; cited from earlier work
OXE receptor [7] = settings: cited from earlier work
[8] = monkey liver microsomes + NADPH; cited from earlier work

T1 sequence (Q8TDS5 whole entry): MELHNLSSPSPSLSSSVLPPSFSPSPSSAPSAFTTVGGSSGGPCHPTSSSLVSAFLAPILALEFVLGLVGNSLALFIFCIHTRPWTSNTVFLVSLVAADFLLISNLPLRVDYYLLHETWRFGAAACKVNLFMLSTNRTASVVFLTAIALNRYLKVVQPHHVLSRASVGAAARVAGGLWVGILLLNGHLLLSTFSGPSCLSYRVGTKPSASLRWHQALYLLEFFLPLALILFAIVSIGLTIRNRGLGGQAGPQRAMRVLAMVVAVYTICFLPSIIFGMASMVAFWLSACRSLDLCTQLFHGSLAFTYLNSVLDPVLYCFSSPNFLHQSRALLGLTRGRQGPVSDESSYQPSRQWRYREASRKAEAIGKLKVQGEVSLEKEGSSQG

Structure (SMILES): CCCCCCc1c(C(=O)C[C@H](C)CC(=O)O)c2cc(Cl)ccc2n1C [S230, (S)-5-(5-chloro-2-hexyl-1-methyl-1H-indol-3-yl)-3-methyl-5-oxopentanoate]
plasma concentration ([1]; 8 h after S230 30 mg/kg oral): greater than 1.5 μM
maximal plasma concentration ([1]; S230 30 mg/kg oral gavage, at 1 h): 32 µM
time of maximal plasma level [1]: ≤ 1 h
plasma level as % of maximal concentration ([1]; by 4 h after S230 30 mg/kg oral): about 11%
plasma level as % of maximal concentration ([1]; by 8 h after S230 30 mg/kg oral): 5%
potency relative to the R-enantiomer (R230) (OXE receptor [2]): over 400 times

Structure (SMILES): CCCCC[C@@H](O)c1c(C(=O)C[C@H](C)CC(=O)O)c2cc(Cl)ccc2n1C [x2, (S)-5-(5-chloro-2-((R)-1-hydroxyhexyl)-1-methyl-1H-indol-3-yl)-3-methyl-5-oxopentanoic acid]
IC50 (OXE receptor [3]): > 10 µM
peak area relative to the area of metabolite e ([1]; all time points, plasma after S230 30 mg/kg oral, RP-HPLC): about 3%

Structure (SMILES): CCCCCCc1c(C(=O)CC(C)CC(=O)O)c2cc(Cl)ccc2n1C (stereo not shown) [compound 230, 5-(5-chloro-2-hexyl-1-methyl-1H-indol-3-yl)-3-methyl-5-oxopentanoate]
formation of α-hydroxylation products [4]: Neither did we detect such products
maximal plasma concentration [5]: 87 µM
antagonist activity in cats (OXE receptor [6]): only a weak antagonist
antagonist activity in vitro in monkeys (OXE receptor [7]): potent OXE receptor antagonist
formation of α-OH-230 [8]: did not detect α-OH-230

Next, values leading:

time of maximal plasma level [1]: ≤ 4 h
Structure (SMILES): CC(O)CCCCc1c(C(=O)C[C@H](C)CC(=O)O)c2cc(Cl)ccc2n1C (stereo partly drawn) [ω2-OH-S230, (3S)-5-(5-chloro-2-(5-hydroxyhexyl)-1-methyl-1H-indol-3-yl)-3-methyl-5-oxopentanoate]

IC50 (OXE receptor [3]): 1.6 ± 0.3 µM
Tmax ([1]; female, cynomolgus monkey, plasma, po, 30 mg/kg): ≤ 1 h
Structure (SMILES): CCCCC[C@H](O)c1c(C(=O)C[C@H](C)CC(=O)O)c2cc(Cl)ccc2n1C [y1, (S)-5-(5-chloro-2-((S)-1-hydroxyhexyl)-1-methyl-1H-indol-3-yl)-3-methyl-5-oxopentanoic acid]

— publication PMC5710753 (Biochemical pharmacology, 2017)
